This is an account of results in ChEMBL document CHEMBL4382232, “Grayanane Diterpenoid Glucosides from the Leaves of Rhododendron micranthum and Their Bioactivities Evaluation” (2018).

Assay [1] relates to RAW264.7. Briefly: Anti-inflammatory activity in mouse RAW264.7 cells assessed as inhibition of LPS-induced NO production at 40 uM. In kind it is functional, cell-based.
Assay [2] relates to MCF7. Put plainly: Cytotoxicity against human MCF7 cells at 40 uM after 48 hrs by MTT assay. In kind it is functional, cell-based. (In general: Formazan colour is commonly taken as a measure of viable cells.)
Assay [3] concerns SW480. Briefly: Cytotoxicity against human SW480 cells at 40 uM after 48 hrs by MTT assay. In kind it is functional, cell-based.
Assay [4] relates to SMMC-7721. Put plainly: Cytotoxicity against human SMMC7721 cells at 40 uM after 48 hrs by MTT assay. In kind it is functional, cell-based.
Assay [5] concerns A549. Briefly: Cytotoxicity against human A549 cells at 40 uM after 48 hrs by MTT assay. In kind it is functional, cell-based.
The test system of assay [6] is HL-60. Put plainly: Cytotoxicity against human HL60 cells at 40 uM after 48 hrs by MTT assay. In kind it is functional, cell-based.
For assay [7], the target named is T1, Tyrosine-protein phosphatase non-receptor type 1 (Homo sapiens) (UniProt P18031).
T1 sequence (whole entry): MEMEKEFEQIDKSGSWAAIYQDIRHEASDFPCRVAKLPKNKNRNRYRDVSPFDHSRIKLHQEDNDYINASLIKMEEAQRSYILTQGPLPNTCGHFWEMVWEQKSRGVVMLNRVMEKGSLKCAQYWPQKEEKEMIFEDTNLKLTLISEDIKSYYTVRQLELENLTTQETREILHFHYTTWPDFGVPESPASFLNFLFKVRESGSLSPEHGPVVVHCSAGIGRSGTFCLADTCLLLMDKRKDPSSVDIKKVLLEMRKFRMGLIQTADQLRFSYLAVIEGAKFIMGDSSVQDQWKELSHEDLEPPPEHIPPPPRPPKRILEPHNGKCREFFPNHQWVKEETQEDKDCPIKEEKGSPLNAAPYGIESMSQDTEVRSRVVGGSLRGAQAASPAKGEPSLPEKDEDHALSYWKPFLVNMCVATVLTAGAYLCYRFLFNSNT
Briefly: Inhibition of recombinant human PTP1B at 40 uM using pNPP as substrate preincubated for 10 mins followed by substrate addition and measured after 30 mins at 5 mins time interval for 30 mins.

The test system of assay [8] is Mus musculus. Put plainly: Antinociceptive activity in Kunming mouse model of acetic-acid-induced writhing assessed as inhibition of writhing numbers at 5 mg/kg measured for 30 mins relative to control. The conditions noted are these: for inhibition in vivo at 5 mg/kg: 0.5 h. In kind it is functional. A digest of the protocol: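 Acetic-acid-induced writhing model in Kunming mice (10 per group); doses 0.2, 1.0 and 5.0 mg/kg; vehicle-treated and morphine positive-control groups; inhibition of writhing relative to vehicle; mean ± SEM; one-way ANOVA with Bonferroni test. Animal work approved by institutional ethics committee.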
In general terms: In writhing tests, fewer writhes than in controls are read as antinociception.

Structures are written as SMILES. Activity calls are given as the source filed them. The calls are words filed in the database; no cut-off is given here.

In the case of `C=C1[C@H]2C[C@H](O)C(C)(C)[C@]2(O)CC[C@@]23C[C@@](O)(CC[C@@H]12)[C@](C)(O[C@@H]1O[C@H](CO)[C@@H](O)[C@H](O)[C@H]1O)C3`, the inhibition entry in assay [1] and in assay [7] was “inactive” in each case. For the same compound, the result in assay [2], in assay [3], in assay [4], in assay [5] and in assay [6] was inactive. Besides, in assay [8], the inhibition result is “Active”.

As to `C=C1[C@H]2C[C@H](O)C(C)(C)[C@]2(O)CC[C@@]23C[C@@H](CC[C@@H]12)[C@](C)(O[C@@H]1O[C@H](CO)[C@@H](O)[C@H](O)[C@H]1O)C3`, the inhibition result in assay [1], in assay [7] and in assay [8] was “inactive” in each case. Moreover, the outcome in assay [2], in assay [3], in assay [4], in assay [5] and in assay [6] was inactive.

In the case of `C=C1[C@@H]2CC[C@@H]3C[C@@]2(C[C@@H](O)[C@@]2(O)[C@H]1C[C@H](O[C@@H]1O[C@H](CO)[C@@H](O)[C@H](O)[C@H]1O)C2(C)C)C[C@@]3(C)O`, the inhibition result in assay [1] and in assay [7] was “inactive” in each case. The result in assay [2], in assay [3], in assay [4], in assay [5] and in assay [6] was inactive. Also, the inhibition result in assay [8] is “Active”.

As for `CC1(C)[C@@H](O[C@@H]2O[C@H](CO)[C@@H](O)[C@H](O)[C@H]2O)C[C@H]2[C@](C)(O)[C@@H]3CC[C@@H]4[C@@H](O)[C@@]3(C[C@@H](O)[C@@]21O)C[C@@]4(C)O`, the inhibition result in assay [1] and in assay [7] was “inactive” throughout. Moreover, the result in assay [2], in assay [3], in assay [4], in assay [5] and in assay [6] was inactive. In addition, the inhibition in vivo – broadly, the relative decrease from the control value, in per cent – at 5 mg/kg in assay [8] was above 50%.

`C=C1[C@@H]2CC[C@@H]3[C@@H](O)[C@@]2(C[C@@H](O)[C@@]2(O)[C@H]1C[C@H](O[C@@H]1O[C@H](CO)[C@@H](O)[C@H](O)[C@H]1O)C2(C)C)C[C@@]3(C)O`: the inhibition result in assay [1] and in assay [7] was “inactive” throughout. The result in assay [2], in assay [3], in assay [4], in assay [5] and in assay [6] was inactive. In assay [8], the inhibition in vivo at 5 mg/kg is above 50%.

As to `CC(=O)O[C@@H]1[C@H]2CC[C@H]3[C@@](C)(O)[C@@H]4C[C@H](O[C@@H]5O[C@H](CO)[C@@H](O)[C@H](O)[C@H]5O)C(C)(C)[C@@]4(O)[C@H](O)C[C@@]13C[C@@]2(C)O`, the inhibition result in assay [1], in assay [7] and in assay [8] was “inactive” throughout. For the same compound, the result in assay [2], in assay [3], in assay [4], in assay [5] and in assay [6] was inactive.

For `C=C1[C@H]2C[C@H](O[C@@H]3O[C@H](CO)[C@@H](O)[C@H](O)[C@H]3O)C(C)(C)[C@]2(O)CC[C@@]23C[C@@](O)(CC[C@@H]12)[C@](C)(O)C3`, the inhibition result in assay [1] and in assay [7] was “inactive” throughout. Besides, the result in assay [2], in assay [3], in assay [4], in assay [5] and in assay [6] was inactive.

Take `C=C1[C@@H]2CC[C@@H]3C[C@]2(C[C@@]3(C)O)[C@H](O)[C@@H](O)[C@@]2(O)[C@H]1C[C@H](O[C@@H]1O[C@H](CO)[C@@H](O)[C@H](O)[C@H]1O)C2(C)C`: the inhibition result in assay [1] and in assay [7] was “inactive” throughout. Besides, the outcome in assay [2], in assay [3], in assay [4], in assay [5] and in assay [6] was inactive.

Regarding `C=C1[C@@H]2CC[C@@H]3C[C@]2(C=C3C)C[C@@H](O)[C@@]2(O)[C@H]1C[C@H](O[C@@H]1O[C@H](CO)[C@@H](O)[C@H](O)[C@H]1O)C2(C)C`, the inhibition result in assay [1] and in assay [7] was “inactive” throughout. Also, the outcome in assay [2], in assay [3], in assay [4], in assay [5] and in assay [6] was inactive.

In the case of `C=C1[C@@H]2CC[C@@H]3C[C@@]2(C[C@@H](O)[C@@]2(O)[C@H]1C[C@H](O)C2(C)C)C[C@@]3(C)O[C@@H]1O[C@H](CO)[C@@H](O)[C@H](O)[C@H]1O`, the inhibition entry in assay [1] and in assay [7] was “inactive” each time. Further, the result in assay [2], in assay [3], in assay [4], in assay [5] and in assay [6] was inactive. The inhibition in vivo at 5 mg/kg in assay [8] is above 50%.

As for `C[C@H]1[C@@H]2C[C@H](O[C@@H]3O[C@H](CO)[C@@H](O)[C@H](O)[C@H]3O)C(C)(C)[C@]23O[C@]12CC[C@@H]1C[C@@]2(C[C@H]3O)C[C@@]1(C)O`, the inhibition entry in assay [1] and in assay [7] was “inactive” each time. The result in assay [2], in assay [3], in assay [4], in assay [5] and in assay [6] was inactive. The inhibition entry in assay [8] is “Active”.

For `C=C1[C@H]2C[C@H](O)C(C)(C)[C@@]2(O)[C@H](O)C[C@@]23C[C@@H](CC[C@@H]12)[C@](C)(O[C@@H]1O[C@H](CO)[C@@H](O)[C@H](O)[C@H]1O)C3`, the inhibition result in assay [1] and in assay [7] was “inactive” each time. For the same compound, the result in assay [2], in assay [3], in assay [4], in assay [5] and in assay [6] was inactive. Also, the inhibition entry in assay [8] was “Active”.

In the case of `C=C1[C@H]2C[C@H](O[C@@H]3O[C@H](CO)[C@@H](O)[C@H](O)[C@H]3O)C(C)(C)[C@@]2(O)[C@H](O)C[C@@]23C[C@@H](CC[C@@H]12)[C@](C)(O)C3`, the inhibition entry in assay [1], in assay [7] and in assay [8] was “inactive” throughout. The result in assay [2], in assay [3], in assay [4], in assay [5] and in assay [6] was inactive.
